RGS4 pot – RGS4 potentiators or activators, primary screen, cell-based, HEK293 M3R inducible RGS4, calcium flux. carbachol calcium flux Fluo4; active compounds read low. B-score at 10 µM. actives 0.92% (n = 310,000);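 active = B-score of the integrated calcium signal more than 4 SD below the library mean, with starting fluorescence not abnormally high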;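 note: negative B-score means reduced calcium response which marks RGS4 activation or potentiation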
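Test system: HEK293 cells with stable M3R and inducible RGS4; also added: carbachol at ECmax as muscarinic agonist stimulus; schedule: dye loading 30 min 37 °C, buffer rest 30 min RT; technique: kinetic calcium fluorescence imaging with Fluo4-AM dye, 2 µM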
MrgX1 PAM – positive allosteric modulators of MrgX1, primary screen, HEK293 cells, Fluo-4 calcium flux; Mas-related G-protein coupled receptor member X1 (Homo sapiens), Q96LB2; FDSS; active compounds read high; B-score at 10 µM; actives 0.63% (n = 310,000); AID 588675, 2011;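 active = plate-corrected calcium response at least 3 library SD above typical, normal starting fluorescence, not activating the receptor alone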;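 note: compound read alongside a low EC10 to EC30 dose of BAM8-22 agonist; peak minus trough fluorescence over baseline measured at the second addition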
Target sequence (Q96LB2 whole entry, looked up): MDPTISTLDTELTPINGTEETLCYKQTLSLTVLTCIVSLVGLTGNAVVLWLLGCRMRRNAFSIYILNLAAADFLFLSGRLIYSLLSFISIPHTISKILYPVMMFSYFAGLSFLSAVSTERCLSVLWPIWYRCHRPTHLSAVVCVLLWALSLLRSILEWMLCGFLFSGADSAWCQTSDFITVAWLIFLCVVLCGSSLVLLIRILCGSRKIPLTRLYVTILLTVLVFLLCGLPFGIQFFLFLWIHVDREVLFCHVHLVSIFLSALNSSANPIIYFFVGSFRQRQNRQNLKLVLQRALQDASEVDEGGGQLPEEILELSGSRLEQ
MrgX1 antagonist – antagonists of human MrgX1 receptor, primary screen, HEK293 cells, Fluo-4 calcium flux; Mas-related G-protein coupled receptor member X1 (Homo sapiens), Q96LB2; BAM8-22 antagonism; active compounds read low; B-score at 10 µM; actives 1.3% (n = 310,000);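 active = calcium-response B-score plate-corrected more than 3 library SD below zero, starting fluorescence within 5 deviations, no agonist response on first addition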;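 note: peak minus trough fluorescence over baseline after final BAM8-22 challenge near maximal dose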
MrgX1 agonist – agonists of human MrgX1 receptor, primary screen, HEK293 cells, Fluo-4 calcium flux | Mas-related G-protein coupled receptor member X1 (Homo sapiens), Q96LB2 | Fluo-4 calcium fluorescence, agonist mode; active compounds read high | B-score at 10 µM | actives 0.44% (n = 310,000);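 active = calcium response B-score plate-corrected fluorescence ratio at least 3 library SD, with starting fluorescence B-score inside 5 SD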
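Test system: HEK293 cells stably expressing human MrgX1 receptor; Input: fifteen thousand cells per well; Dosing: compound delivered in addition one of three; Schedule: overnight seeding, then 1 h dark dye loading; Technique: Fluo-4 NW calcium fluorescence; Measure: B-scored fluorescence response ratio; Controls: positive and negative controls per plate.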
RGS4 block – RGS4 inhibitors, primary screen, cell-based, HEK293 M3R inducible RGS4, calcium flux | Regulator of G-protein signaling 4 (Homo sapiens), P49798 | Fluo-4 calcium flux; active compounds read high; triggered by carbachol at its EC20 | B-score at 10 µM | actives 0.45% (n = 310,000) | AID 463165, 2010;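 active = B-score, a plate-corrected calcium signal, over three deviations above library mean, with baseline fluorescence within five deviations of library mean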;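 note: RGS4 expression induced by doxycycline in cells with stable M3 receptor; B-score is computed from the integrated fluorescence ratio over baseline after carbachol; higher B-score means a larger calcium signal and so more RGS4 inhibition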
Target sequence (P49798 whole entry, looked up): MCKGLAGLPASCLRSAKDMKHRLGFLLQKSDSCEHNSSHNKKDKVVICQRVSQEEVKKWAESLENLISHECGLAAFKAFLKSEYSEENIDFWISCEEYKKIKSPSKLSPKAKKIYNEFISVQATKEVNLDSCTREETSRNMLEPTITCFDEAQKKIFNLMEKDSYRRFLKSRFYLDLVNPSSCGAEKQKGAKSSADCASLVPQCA
MrgX1 allo conf – MrgX1 positive allosteric modulators, duplicate retest, confirmation, HEK293 cells, Fluo-4 calcium flux; shares compounds with MrgX1 PAM; Fluo-4 calcium fluorescence, FDSS; activation (ratio percentage), % at 10 µM; actives 13% (n = 1,200); AID 602413, 2012;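 active = ratio at least 3 SD above the weak peptide control, stable starting fluorescence, no direct agonism earlier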;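 note: compound followed by low BAM8-22 agonist challenge near EC20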
HEK293 Ca flux – nonspecific calcium signal in parental HEK293, confirmation, counter-screen for MrgX1 antagonist project, parental HEK293 cells, Fluo-4 calcium flux; shares compounds with MrgX1 antagonist; Fluo-4 calcium fluorescence, FDSS; fluorescence ratio F(max-min)/F0 at 10 µM; actives 2% (n = 4,000);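 active = duplicate-averaged calcium fluorescence ratio at least three times the standard deviation of buffer wells, a nonspecific response in parental cells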
HEK293 Ca counter – calcium response in parental HEK293 cells, primary screen, counter-screen for MrgX1 allosteric activator project, cell-based, Fluo-4 calcium flux, duplicate; shares compounds with MrgX1 antagonist; Fluo-4 fluorescence ratio; active compounds read high; fluorescence ratio F(max-min)/F0 at 10 µM; actives 0.4% (n = 4,000); AID 624114, 2012;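 active = calcium fluorescence ratio, averaged over duplicates, at least 3 SD of the buffer-well ratio, meaning a nonspecific response in receptor-free cells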;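 note: untransfected parental HEK293 lacking MrgX1 used as counterscreen for MrgX1 allosteric activators; fluorescence change taken during the second addition on a kinetic imager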
HEK293 Ca cntr2 – calcium response in parental HEK293 cells, primary screen, counter-screen for MrgX1 agonist project, cell-based, Fluo-4 calcium flux, duplicate, agonist mode. shares compounds with MrgX1 antagonist. Fluo-4 calcium fluorescence (FDSS); active compounds read high. fluorescence ratio F(max-min)/F0 at 10 µM. actives 8.7% (n = 4,000). AID 624115, 2012;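 active = calcium fluorescence ratio at least three times the spread of buffer wells, meaning a non-specific response in parental cells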
Starred values were filed as active, the others as inactive. An excerpt weighted towards active compounds, which were near 3.5% of everything screened.

`O=C(Cc1ccc(Br)cc1)N(Cc1ccccc1)c1ccccn1` gave RGS4 pot inactive, MrgX1 PAM 7.3*, MrgX1 antagonist inactive, MrgX1 agonist inactive, RGS4 block inactive, MrgX1 allo conf inactive, HEK293 Ca flux inactive, HEK293 Ca counter inactive and HEK293 Ca cntr2 inactive.
Screening COc1ccc(NC(=O)c2c(C(F)(F)F)nn(C)c2SCc2ccccc2Cl)cc1 returned RGS4 pot inactive, MrgX1 PAM inactive, MrgX1 antagonist inactive, MrgX1 agonist inactive and RGS4 block inactive.
`Cn1cc(CN2CCC(CO)CC2)c(-c2ccc(Oc3ccccc3)cc2)n1` gave RGS4 pot inactive, MrgX1 PAM inactive, MrgX1 antagonist inactive, MrgX1 agonist inactive and RGS4 block inactive.
`COc1ccc(CC(=O)Nc2cccc(-c3nnc(-c4ccco4)o3)c2)cc1` gave RGS4 pot inactive, MrgX1 PAM inactive, MrgX1 antagonist inactive, MrgX1 agonist inactive and RGS4 block inactive.
Screening CC(=O)c1ccc(N2CCN(C(=O)Cn3cnc(S(=O)(=O)N4CCCCC4)c3)CC2)cc1 returned RGS4 pot inactive, MrgX1 PAM inactive, MrgX1 antagonist inactive, MrgX1 agonist inactive and RGS4 block inactive.
Screening Cc1ccc(C(=O)NC(=S)Nc2ccccc2N2CCOCC2)cc1C returned RGS4 pot inactive, MrgX1 PAM inactive, MrgX1 antagonist inactive, MrgX1 agonist inactive and RGS4 block inactive.
Screening O=C(c1cc(-c2cccc(Cl)c2)on1)N1CCCCCC1 returned RGS4 pot inactive, MrgX1 PAM 12*, MrgX1 antagonist inactive, MrgX1 agonist inactive, RGS4 block inactive, MrgX1 allo conf inactive, HEK293 Ca flux inactive, HEK293 Ca counter inactive and HEK293 Ca cntr2 inactive.
CN(CC1CCOCC1)C(=O)CC1C(=O)NCCN1Cc1cccc(Oc2ccccc2)c1 (stereo not given) was read as RGS4 pot inactive, MrgX1 PAM inactive, MrgX1 antagonist inactive, MrgX1 agonist inactive and RGS4 block inactive.
For Cc1c(CN2CCC(n3nccc3NC(=O)C3CCOC3)CC2)[nH]c2ccccc12 (stereo not given) the results were RGS4 pot inactive, MrgX1 PAM inactive, MrgX1 antagonist inactive, MrgX1 agonist inactive and RGS4 block inactive.
`CC(=O)c1ccc(NC(=O)C(Cc2ccccc2)NC(=O)c2ccco2)cc1` (stereo not given) gave RGS4 pot inactive, MrgX1 PAM 8.9*, MrgX1 antagonist inactive, MrgX1 agonist inactive, RGS4 block inactive, MrgX1 allo conf inactive, HEK293 Ca flux inactive, HEK293 Ca counter inactive and HEK293 Ca cntr2 inactive.
Screening N#CC(C(=O)NC1CC1)c1nc2ccccc2nc1N1CCN(C/C=C/c2ccccc2)CC1 (stereo not given) returned RGS4 pot inactive, MrgX1 PAM 9.3*, MrgX1 antagonist inactive, MrgX1 agonist inactive, RGS4 block inactive, MrgX1 allo conf inactive, HEK293 Ca flux inactive, HEK293 Ca counter inactive and HEK293 Ca cntr2 inactive.
COc1ccccc1NC(=O)C(C)Nc1ccc(C)c(Cl)c1 (stereo not given) was read as RGS4 pot inactive, MrgX1 PAM 6.9*, MrgX1 antagonist inactive, MrgX1 agonist inactive, RGS4 block inactive, MrgX1 allo conf inactive, HEK293 Ca flux inactive, HEK293 Ca counter inactive and HEK293 Ca cntr2 inactive.
For CCC[C@H]1COCCS(=O)(=O)N1Cc1ccccc1F the results were RGS4 pot inactive, MrgX1 PAM inactive, MrgX1 antagonist inactive, MrgX1 agonist inactive and RGS4 block inactive.
Screening Cc1cccc(/C=C/C(=O)c2ccc(NC3=NCCCS3)cc2)c1 returned RGS4 pot inactive, MrgX1 PAM inactive, MrgX1 antagonist inactive, MrgX1 agonist inactive and RGS4 block inactive.
CCN(c1ccccc1)S(=O)(=O)c1ccc(Cl)nc1 was read as RGS4 pot inactive, MrgX1 PAM 9.4*, MrgX1 antagonist inactive, MrgX1 agonist inactive, RGS4 block inactive, MrgX1 allo conf inactive, HEK293 Ca flux inactive, HEK293 Ca counter inactive and HEK293 Ca cntr2 inactive.
For CC(C)c1ccc(S(=O)(=O)N2CCN(C(=O)C3CCN(C(=O)c4ccc(F)cc4)CC3)CC2)cc1 the results were RGS4 pot inactive, MrgX1 PAM inactive, MrgX1 antagonist inactive, MrgX1 agonist inactive and RGS4 block inactive.
CC1CCCC(C)N1C(=O)c1cc(-c2ccc(Cl)c(Cl)c2)on1 (stereo not given) was read as RGS4 pot inactive, MrgX1 PAM 7.8*, MrgX1 antagonist inactive, MrgX1 agonist inactive, RGS4 block inactive, MrgX1 allo conf inactive, HEK293 Ca flux inactive, HEK293 Ca counter inactive and HEK293 Ca cntr2 inactive.
`COc1ccc(C)cc1-n1nnnc1SCC(=O)Nc1cc(C)on1` gave RGS4 pot inactive, MrgX1 PAM inactive, MrgX1 antagonist inactive, MrgX1 agonist inactive and RGS4 block inactive.
Cc1ccsc1/C=C(\C#N)C(=O)NCCCN1CCOCC1 was read as RGS4 pot inactive, MrgX1 PAM 24*, MrgX1 antagonist inactive, MrgX1 agonist inactive, RGS4 block inactive, MrgX1 allo conf inactive, HEK293 Ca flux inactive, HEK293 Ca counter inactive and HEK293 Ca cntr2 inactive.
Screening COc1cccc(C2=CC(c3ccc(OC)c(OC)c3OC)n3nnnc3N2)c1 (stereo not given) returned RGS4 pot inactive, MrgX1 PAM inactive, MrgX1 antagonist inactive, MrgX1 agonist inactive and RGS4 block inactive.
CS(=O)(=O)C1=NSC2=NC(=O)/C(=C\c3ccc(OS(=O)(=O)c4ccccc4)cc3)C(=N)N21 was read as RGS4 pot inactive, MrgX1 PAM 30*, MrgX1 antagonist inactive, MrgX1 agonist inactive, RGS4 block inactive, MrgX1 allo conf 25%*, HEK293 Ca flux inactive, HEK293 Ca counter inactive and HEK293 Ca cntr2 inactive.

Screening data from PubChem BioAssay.
